Test results taken from ChEMBL document CHEMBL3526028 (Drug Metab Dispos, 2013).

What was measured:
Mus musculus [1] = assay: Brain efflux index in Bcrp1 deficient mouse assessed as transport of compound from ipsilateral cerebrum to the circulating blood across the blood-brain barrier at 10 nCi/ml, intracerebral microinjection after 30 mins relative to wild type; type: ADME, organism-based; settings: other, 0.5 h
Procedure, shortened: (§1)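 Intracerebral microinjection under ip ketamine (100 mg/kg)/xylazine (10 mg/kg). Stereotaxic needle at 3.8 mm lateral to bregma, 2.5 mm deep, into S2 cortex. 0.2 µL [3H]-drug (10 nCi/ml) with [14C]-carboxyl-inulin (10 nCi/ml) in ECF buffer pH 7.4 given over 2 min. Ipsilateral cerebrum taken at set times, homogenised in 5% BSA and counted by scintillation. Retained/injected ratio normalised to inulin; n=3-4.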

[2] = Drug uptake in mouse brain ipsilateral cerebrum assessed as radiolabelled compound after 30 mins at 0.1 uM, intracerebral microinjection in presence 100 mM probenecid OAT inhibitor; type: ADME, tissue-based; settings: in vivo, other, 0.5 h
Procedure, shortened: (§2)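 Male C57BL/6 wild-type mice under ketamine 100 mg/kg plus xylazine 10 mg/kg i.p., on a stereotaxic frame. 0.2 µL was injected over 2 min into the S2 cortex, 3.8 mm lateral to bregma and 2.5 mm deep. Injectate: [3H]-drug plus [14C]-carboxyl-inulin, 10 nCi/ml each, in ECF buffer pH 7.4. Needle held 4 min. Ipsilateral cerebrum harvested at 30 min and counted by scintillation. Retention normalized to inulin. n=3-4.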

Mus musculus [3] = assay: Brain efflux index in wild type mouse assessed as transport of compound from ipsilateral cerebrum to the circulating blood across the blood-brain barrier at 10 nCi/ml, intracerebral microinjection after 30 mins in presence 100 mM benzylpenicillin OAT inhibitor relative to wild type; settings: other, 0.5 h
Brain [4] = assay: Ratio of efflux clearance to clearance in brain measured in mouse at 0.3 uCi/ml by in vitro brain slice uptake technique; type: ADME, tissue-based
Mus musculus [5] = assay: Brain efflux index in wild type mouse assessed as transport of compound from ipsilateral cerebrum to the circulating blood across the blood-brain barrier at 10 nCi/ml, intracerebral microinjection after 30 mins; type: ADME, organism-based; settings: other, 0.5 h; procedure, shortened: as §1
Mus musculus [6] = assay: Brain efflux index in Mrp2 deficient mouse assessed as transport of compound from ipsilateral cerebrum to the circulating blood across the blood-brain barrier at 10 nCi/ml, intracerebral microinjection after 30 mins relative to wild type; settings: other, 0.5 h
[7] = Drug uptake in mouse brain ipsilateral cerebrum assessed as radiolabelled compound after 30 mins at 0.1 uM, intracerebral microinjection; type: ADME, tissue-based; settings: in vivo, other, 0.5 h; procedure, shortened: as §2
Mus musculus [8] = assay: Brain efflux index in wild-type mouse assessed as transport of compound from ipsilateral cerebrum to the circulating blood across the blood-brain barrier at 10 nCi/ml, intracerebral microinjection after 30 mins in presence 100 mM benzylpenicillin OAT inhibitor; settings: other, 0.5 h
Brain [9] = assay: Efflux clearance mouse brain measured per gm of tissue at 0.3 uCi/ml by in vitro brain slice uptake technique; type: ADME
[10] = Elimination rate constant mouse brain at 10 nCi/ml
[11] = Elimination half life in mouse brain at 10 nCi/ml, icv; type: ADME, organism-based; settings: icv or intrathecal, read-out: beta t1/2 (converted)
Procedure, shortened: (§3)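 Intracerebral microinjection into the S2 cortex of anaesthetized mice, 0.2 µL of [3H]-drug (10 nCi/ml) with [14C]-carboxyl-inulin in ECF buffer. Ipsilateral cerebrum radioactivity was followed over time, up to 60 min for methotrexate. Elimination rate constant keff came from regression of percent remaining versus time, and half-life from keff. n=3-4.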

[12] = Drug uptake in mouse brain ipsilateral cerebrum assessed as radiolabelled compound after 30 mins at 0.1 uM, intracerebral microinjection in presence 100 mM benzylpenicillin OAT inhibitor; type: ADME, tissue-based; settings: in vivo, other, 0.5 h; procedure, shortened: as §2
Mus musculus [13] = assay: Brain efflux index in Bcrp1 deficient mouse assessed as transport of compound from ipsilateral cerebrum to the circulating blood across the blood-brain barrier at 10 nCi/ml, intracerebral microinjection after 30 mins; type: ADME, organism-based; settings: other, 0.5 h; procedure, shortened: as §1
Mus musculus [14] = assay: Brain efflux index in Mrp2 deficient mouse assessed as transport of compound from ipsilateral cerebrum to the circulating blood across the blood-brain barrier at 10 nCi/ml, intracerebral microinjection after 60 mins; type: ADME, organism-based; settings: other, 1 h; procedure, shortened: as §1
Mus musculus [15] = assay: Brain efflux index in wild type mouse assessed as transport of compound from ipsilateral cerebrum to the circulating blood across the blood-brain barrier at 10 nCi/ml, intracerebral microinjection after 30 mins in presence 100 mM probenecid OAT inhibitor relative to wild type; settings: other, 0.5 h
Mus musculus [16] = assay: Brain efflux index in wild-type mouse assessed as transport of compound from ipsilateral cerebrum to the circulating blood across the blood-brain barrier at 10 nCi/ml, intracerebral microinjection after 30 mins in presence 100 mM probenecid OAT inhibitor; settings: other, 0.5 h
[17] = Drug uptake in mouse cerebrum
Brain [18] = assay: Elimination half life in mouse brain; type: ADME, tissue-based; settings: in vivo; procedure, shortened: as §3
Mus musculus [19] = assay: Brain efflux index in wild-type mouse assessed as transport of compound from ipsilateral cerebrum to the circulating blood across the blood-brain barrier at 10 nCi/ml, intracerebral microinjection after 30 mins in presence of 50 mM unlabelled compound; settings: other, 0.5 h
Mus musculus [20] = assay: Brain efflux index in wild type mouse assessed as transport of compound from ipsilateral cerebrum to the circulating blood across the blood-brain barrier at 10 nCi/ml, intracerebral microinjection after 30 mins in presence of 50 mM unlabelled compound relative to wild type; settings: other, 0.5 h
[21] = Drug uptake in mouse brain ipsilateral cerebrum assessed as radiolabelled compound after 30 mins at 0.1 uM, intracerebral microinjection in presence of 1 mM unlabelled compound; type: ADME, tissue-based; settings: in vivo, other, 0.5 h; procedure, shortened: as §2
Mus musculus [22] = assay: Brain efflux index in wild-type mouse assessed as transport of compound from ipsilateral cerebrum to the circulating blood across the blood-brain barrier at 10 nCi/ml, intracerebral microinjection after 30 mins in presence of 1 mM unlabelled compound; settings: other, 0.5 h
Mus musculus [23] = assay: Brain efflux index in wild type mouse assessed as transport of compound from ipsilateral cerebrum to the circulating blood across the blood-brain barrier at 10 nCi/ml, intracerebral microinjection after 30 mins in presence of 1 mM unlabelled compound relative to wild type; settings: other, 0.5 h
[24] = Drug uptake in mouse brain ipsilateral cerebrum assessed as radiolabelled compound after 30 mins at 0.1 uM, intracerebral microinjection in presence of 50 mM unlabelled compound; type: ADME, tissue-based; settings: in vivo, other, 0.5 h; procedure, shortened: as §2

SMILES | BEI (Mus musculus [1]) [%] | Drug uptake [2] [%] | BEI (Mus musculus [3]) [%] | BEI (Mus musculus [5]) [%] | Drug uptake [7] [%] | BEI (Mus musculus [8]) [%] | CL (Brain [9]) [µL/min/g] | k el [10] [s⁻¹] | half-life [11] [min] | Drug uptake [12] [%] | BEI (Mus musculus [13]) [%] | BEI (Mus musculus [14]) [%] | BEI (Mus musculus [15]) [%] | BEI (Mus musculus [16]) [%] | further results
CN(Cc1cnc2nc(N)nc(N)c2n1)c1ccc(C(=O)N[C@@H](CCC(=O)O)C(=O)O)cc1 [METHOTREXATE] | 72.7 | 75.8 | 21.4 | 63.8 | 36.2 | 13.7 | 20.23 | 0.000397 | 28.8 | 90 | 46.4 | 57.2 | 37.9 | 24.2 | Ratio (Brain [4]): 0.05; BEI (Mus musculus [6]): 90%; Drug uptake [17]: 3.2%
CCCC(CCC)C(=O)O [VALPROIC ACID] | – | – | – | – | – | – | – | – | – | – | – | – | – | – | beta t1/2 (Brain [18]): 2 min
Nc1nc2[nH]cc(CCc3ccc(C(=O)N[C@@H](CCC(=O)O)C(=O)O)cc3)c2c(=O)[nH]1 [PEMETREXED] | 89.7 | 72.4 | 25 | 48.9 | 51.1 | 12.2 | 11.04 | 0.000297 | 39 | 90 | 43.9 | 58.3 | 56.5 | 27.6 | BEI (Mus musculus [19]): 4.3%; BEI (Mus musculus [20]): 8.8%; Drug uptake [21]: 71.7%; BEI (Mus musculus [22]): 28.3%; BEI (Mus musculus [23]): 57.8%; Drug uptake [24]: 95.7%
